Our source for the CC50, EC50 and SI values is paper PMC7111685 (Phytochemistry, 2015).

Series [1] can be described thus: Cytotoxicity assay. Format: cell-based. The conditions noted are these: African green monkey, Vero cells. In short, it runs like this: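 Vero cells grown in DMEM with 10% FBS and penicillin/streptomycin, plated at 1 × 10^5 cells/well and grown 24 h. Exposed 48 h to various concentrations of test compound, final DMSO under 0.05% (v/v). MTT solution (2 mg/mL) added for 4 h, supernatant removed, formazan dissolved in DMSO, absorbance read at 550 nm. Viability expressed relative to control wells; CC50 by regression analysis.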

Series [2] has as its system porcine epidemic diarrhea virus (PEDV). As to the kind of experiment: Cytopathic effect. Format: cell-based. In short, it runs like this: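 Vero cells (DMEM, 10% FBS, penicillin/streptomycin) seeded at 1 × 10^5 cells/well and PBS-washed a day later. Near-confluent monolayers were inoculated with PEDV at 0.01 MOI for 2 h, then given DMEM with various concentrations of test compound. After 72 h at 37 °C, 5% CO2, MTT solution (2 mg/mL) was added for 4 h. EC50 came from regression analysis; SI = CC50/EC50.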
(Protection from cytopathic effect is a common read-out in antiviral testing.)

A word on the CC50: it is the concentration giving 50% cytotoxicity. Lower therefore signals greater toxicity to the cells. Usually EC50 stands for the concentration giving half of the maximal effect. A higher EC50 goes with lower potency in that assay. As to `O=c1cnn([C@@H]2O[C@H](CO)[C@@H](O)[C@H]2O)c(=O)[nH]1` [Compound 6-Azauridine, 6-Azauridine], the half-maximal cytotoxic concentration (CC50) at 48 h in series [1] was determined as 44.5 ± 6.11 µM. A half-maximal effect in series [2] (Porcine epidemic diarrhea virus, Vero, 72 h) (EC50) was put at 5.58 ± 0.53 µM. Moreover, in series [2] (selective index, SI = CC50/EC50), the SI is 7.98 ± 0.37.
